Activity calls are given as the source filed them. The calls are words filed in the database; no cut-off is given here.
Assays:
[1] = tested on: HeLa; assay: Cytostatic activity against human HeLa cells after 5 days by Coulter counting analysis; type: functional, cell-based; conditions: 120 h
Method in brief: (§1)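 Cells seeded at 10,000 cells per cm2; after 16 h given fresh medium containing test compounds. Trypsinized on day 5 and counted by Coulter counter. […] Tumour lines kept in DMEM with 10 mM Hepes and 10% FBS.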

[2] = species: Gallus gallus; assay: Antiangiogenic activity in chicken embryo chorioallantoic membrane model assessed as complete inhibition of VEGF-induced angiogenesis at 50 nmol after 2 days by photographic analysis
[3] = tested on: MCF7; assay: Cytostatic activity against human MCF7 cells after 5 days by Coulter counting analysis; type: functional, cell-based; conditions: MCF7, 120 h; method in brief: as §1
[4] = species: Gallus gallus; assay: Antiangiogenic activity in chicken embryo chorioallantoic membrane model assessed as inhibition of VEGF-induced angiogenesis at 50 nmol after 2 days by photographic analysis
[5] = Antiangiogenic activity in MAEC assessed as inhibition of cell proliferation after 5 days by Coulter counting analysis; type: functional; conditions: Mus musculus, 120 h; method in brief: as §1
[6] = Antiangiogenic activity in BAEC assessed as inhibition of cell proliferation after 5 days by Coulter counting analysis; type: functional, cell-based; conditions: Bos taurus, 120 h; method in brief: as §1
[7] = Antiangiogenic activity in MAEC assessed as inhibition of cell migration-associated wound closure at 50 uM after 8 hrs imaging analysis; type: functional; conditions: Mus musculus
Method in brief: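 Confluent MAEC monolayers wounded with a 1.0-mm wide tip, then incubated in fresh medium with 10% FCS plus compound (10 and 50 μM). At 8 h, wounds photographed; cells invading the wound quantified by computerized analysis of digitized images. Results as mean ± SEM.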

IC50 [1] [µM]	IC50 [3] [µM]	Compound	inhibition [2]	inhibition [4]	IC50 [5] [µM]	IC50 [6] [µM]	inhibition at 50 µM [7] [%]
37	26	O=c1c2cn(-c3ccc(O)cc3)nc2c2cc(O)ccc2n1O	Active	64%	25	38	76
38	25	O=c1c2cn(-c3ccc(O)cc3)nc2c2ccc(O)cc2n1O		Active	42	52	
8.9	5.8	O=c1c2cn(-c3ccc(O)cc3)nc2c2ccccc2n1O		Active	7	4.6	
		CCOC(=O)/C=C/c1cn(-c2ccc(O)cc2)nc1-c1cc(O)ccc1O			12		
		O=C(O)/C=C/c1cn(-c2ccc(O)cc2)nc1-c1cc(O)ccc1O			> 100		
≥ 100	≥ 100	O=Cc1cn(-c2ccc(O)cc2)nc1-c1cc(O)ccc1O		Toxic	43	≥ 100	
		O=C(O)/C=C/c1cn(-c2ccc(O)cc2)nc1-c1ccc(O)cc1			> 100		
		CCOC(=O)/C=C/c1cn(-c2ccc(O)cc2)nc1-c1ccccc1			29		
		CCOC(=O)/C=C/c1cn(-c2ccc(O)cc2)nc1-c1ccc(O)c(O)c1			6.2		
		CCOC(=O)/C=C/c1cn(-c2ccc(O)cc2)nc1-c1ccc(O)cc1			25		
		O=C(O)/C=C/c1cn(-c2ccc(O)cc2)nc1-c1ccccc1			> 100		
79	47	O=Cc1cn(-c2ccc(O)cc2)nc1-c1ccccc1		inactive	> 100	64	
		CCOC(=O)/C=C/c1cn(-c2ccc(O)cc2)nc1-c1cccc(O)c1			14		
39	24	O=Cc1cn(-c2ccc(O)cc2)nc1-c1ccc(O)c(O)c1		Toxic	12	17	
37	38	O=Cc1cn(-c2ccc(O)cc2)nc1-c1ccc(O)cc1		48%	44	32	
		O=c1c2cn(-c3ccc(O)cc3)nc2c2cc(O)c(O)cc2n1O		Active			
		O=c1c2cn(-c3ccc(O)cc3)nc2c2c(O)ccc(O)c2n1O		Active			
		O=C(O)/C=C/c1cn(-c2ccc(O)cc2)nc1-c1ccc(O)c(O)c1			> 100		
37	29	O=Cc1cn(-c2ccc(O)cc2)nc1-c1cccc(O)c1		50%	42	29	
		O=C(O)/C=C/c1cn(-c2ccc(O)cc2)nc1-c1cccc(O)c1			> 100		
